Assay [1] is filed under the species Mus musculus. Description: Induction of 10 mM glucose-induced insulin release in CD1 GLP1 receptor knockout mouse pancreatic islets at 100 nM. Type of assay: functional.
For assay [2], the species on record is Mus musculus. As to the kind of experiment: Induction of 10 mM glucose-induced insulin release in CD1 GLP1 receptor knockout mouse pancreatic islets at 1000 nM. Type of assay: functional. The essentials:
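Islets came from CD1 GLP-1 receptor knockout mice, isolated by collagenase and cultured overnight, then perifused at 37 °C, 0.30 ml/min, 30 islets per column. After 30 min at 3 mM glucose, glucose was 3 mM from 0–30 min, then 10 mM. Agents were present 10–60 min, with DMSO ≤0.1% and a 10 μM imidazoline control. Three groups of 30 islets, mean ± SEM.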

The species named for assay [3] is Mus musculus. Description: Induction of 3 mM glucose-induced insulin release in CD1 wild type mouse pancreatic islets at 100 nM. Type of assay: functional. The essentials:
(§1)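 Adult CD1 wild-type mouse islets were isolated by collagenase digestion, cultured overnight in RPMI 1640 with 10% newborn calf serum, and perifused the next day. Columns held 30 islets, run at 37 °C and 0.30 ml/min in pH 7.4 Hepes buffer with albumin. After 30 min basal perifusion at 3 mM glucose, glucose was 3 mM from 0–60 min, then 10 mM. Agent was present 10–70 min (final DMSO ≤0.1%). Three groups of 30 islets, mean ± SEM.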

The species entered for assay [4] is Mus musculus. As to the kind of experiment: Induction of 10 mM glucose-induced insulin release in CD1 wild type mouse pancreatic islets at 100 nM. Type of assay: functional. The gist of the method: as §1
Assay [5] is filed under the species Mus musculus. As to the kind of experiment: Induction of 3 mM glucose-induced insulin release in CD1 wild type mouse pancreatic islets at 1000 nM. Format: functional. The gist of the method:
as §1

For assay [6], the target named is T1, Glucagon-like peptide 1 receptor (Homo sapiens, UniProt P43220). Description: Agonist activity at human GLP1 receptor expressed in BHK cells assessed as cAMP accumulation. Format: functional, cell-based.
Another assay relates to Pancreas. As to the kind of experiment: Induction of 10 mM glucose-induced insulin release in Sprague-Dawley rat pancreas at 10 uM. Format: functional, tissue-based. The gist of the method: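 Pancreas from male SD rats perfused at 37°C with oxygenated Krebs Ringer containing 0.25% BSA, 4% Dextran T-70 and 2 mM calcium, total flow 1.9 ml/min. Compound (final DMSO 0.25%) given at t = 20–40 min with 10 mM glucose; insulin release followed; two to three experiments, mean ± SD.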

The target in assay [7] is T1, Glucagon-like peptide 1 receptor. As to the kind of experiment: Increase in [125I]GLP1 binding to human GLP1 receptor expressed in BHK cells. Type of assay: cell-based. The gist of the method: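 BHK-cell plasma membranes expressing human GLP-1 receptor with 125I-GLP-1(7–36)amide tracer (50,000 cpm/well) in 25 mM Hepes, 0.1% BSA, pH 7.4; final DMSO 4.4%. Incubated 1 h at 37°C, then vacuum filtration and one wash. Nonspecific binding defined with 1 μM GLP-1; triplicates; curves fitted as one-site competition.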

Assay [8] is filed under the species Mus musculus. As to the kind of experiment: Induction of 10 mM glucose-induced insulin release in CD1 wild type mouse pancreatic islets at 1000 nM. Format: functional. The essentials: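 Islets from adult CD1 mice isolated by collagenase and cultured overnight in RPMI 1640 with 10% newborn calf serum. Groups of 30 islets perifused at 37°C, 0.30 ml/min, in Hepes-bicarbonate buffer with albumin. Glucose 3 mM from 0–60 min, then 10 mM; compound added at 10 min and removed at 70 min. Final DMSO ≤0.1%. Three groups per condition.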

The target of assay [9] is T2, Glucagon-like peptide 2 receptor (Homo sapiens) (UniProt O95838).
T2 sequence (whole entry): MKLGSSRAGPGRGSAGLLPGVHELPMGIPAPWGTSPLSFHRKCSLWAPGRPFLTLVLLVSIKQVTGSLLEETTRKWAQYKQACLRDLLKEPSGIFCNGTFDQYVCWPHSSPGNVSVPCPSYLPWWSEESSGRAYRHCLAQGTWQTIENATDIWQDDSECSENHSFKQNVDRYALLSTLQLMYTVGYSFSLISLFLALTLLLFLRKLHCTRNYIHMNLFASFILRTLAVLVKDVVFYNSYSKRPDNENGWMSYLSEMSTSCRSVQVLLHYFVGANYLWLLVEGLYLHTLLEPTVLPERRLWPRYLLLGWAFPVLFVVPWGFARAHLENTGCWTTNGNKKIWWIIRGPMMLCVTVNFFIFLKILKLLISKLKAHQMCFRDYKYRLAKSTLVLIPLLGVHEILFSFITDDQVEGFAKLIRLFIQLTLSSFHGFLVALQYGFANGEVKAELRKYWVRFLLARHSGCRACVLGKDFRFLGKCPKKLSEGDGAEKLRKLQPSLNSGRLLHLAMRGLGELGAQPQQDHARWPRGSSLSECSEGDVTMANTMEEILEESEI
As to the kind of experiment: Agonist activity at human GLP2 receptor expressed in BHK cells assessed as cAMP accumulation. Format: functional, cell-based.

In assay [10] the target is Glucagon receptor (Homo sapiens) (UniProt P47871). As to the kind of experiment: Agonist activity at human glucagon receptor expressed in BHK cells assessed as cAMP accumulation. Format: functional, cell-based. A general note: Cyclic AMP is a second messenger, typically raised through Gs and lowered through Gi signalling.
Assay [11] has as its target T3, Gastric inhibitory polypeptide receptor (Homo sapiens) (UniProt P48546).
T3 sequence (whole entry): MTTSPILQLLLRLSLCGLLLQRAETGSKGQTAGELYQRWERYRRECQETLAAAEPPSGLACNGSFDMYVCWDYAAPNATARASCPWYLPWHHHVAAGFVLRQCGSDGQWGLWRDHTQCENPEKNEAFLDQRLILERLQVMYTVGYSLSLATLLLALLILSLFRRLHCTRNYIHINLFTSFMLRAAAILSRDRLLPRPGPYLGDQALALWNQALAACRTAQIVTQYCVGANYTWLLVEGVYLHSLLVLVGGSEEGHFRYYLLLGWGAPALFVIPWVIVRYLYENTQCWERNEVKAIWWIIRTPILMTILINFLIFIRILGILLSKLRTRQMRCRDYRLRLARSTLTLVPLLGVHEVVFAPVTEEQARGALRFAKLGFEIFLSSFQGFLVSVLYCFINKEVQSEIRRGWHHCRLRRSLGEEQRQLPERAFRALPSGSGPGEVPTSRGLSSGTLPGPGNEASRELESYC
Description: Agonist activity at human GIP receptor expressed in BHK cells assessed as cAMP accumulation. Format: functional, cell-based.

Active and inactive are the calls of the source. The calls are words filed in the database; no cut-off is given here.

T1 sequence (P43220 whole entry, the tested form may be a part): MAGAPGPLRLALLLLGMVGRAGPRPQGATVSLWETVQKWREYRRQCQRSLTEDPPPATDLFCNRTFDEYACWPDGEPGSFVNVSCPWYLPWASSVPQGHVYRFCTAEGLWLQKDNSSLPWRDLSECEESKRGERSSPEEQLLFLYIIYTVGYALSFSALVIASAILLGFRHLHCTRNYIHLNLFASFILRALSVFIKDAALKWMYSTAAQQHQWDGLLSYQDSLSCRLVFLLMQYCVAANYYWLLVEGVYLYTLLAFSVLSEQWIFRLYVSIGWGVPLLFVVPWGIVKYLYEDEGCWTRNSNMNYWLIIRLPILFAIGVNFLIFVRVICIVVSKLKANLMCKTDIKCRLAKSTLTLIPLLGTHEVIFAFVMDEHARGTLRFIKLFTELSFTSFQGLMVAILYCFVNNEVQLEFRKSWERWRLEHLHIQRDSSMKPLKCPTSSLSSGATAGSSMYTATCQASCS
Chain of Glucagon receptor (Homo sapiens) (P47871 whole entry): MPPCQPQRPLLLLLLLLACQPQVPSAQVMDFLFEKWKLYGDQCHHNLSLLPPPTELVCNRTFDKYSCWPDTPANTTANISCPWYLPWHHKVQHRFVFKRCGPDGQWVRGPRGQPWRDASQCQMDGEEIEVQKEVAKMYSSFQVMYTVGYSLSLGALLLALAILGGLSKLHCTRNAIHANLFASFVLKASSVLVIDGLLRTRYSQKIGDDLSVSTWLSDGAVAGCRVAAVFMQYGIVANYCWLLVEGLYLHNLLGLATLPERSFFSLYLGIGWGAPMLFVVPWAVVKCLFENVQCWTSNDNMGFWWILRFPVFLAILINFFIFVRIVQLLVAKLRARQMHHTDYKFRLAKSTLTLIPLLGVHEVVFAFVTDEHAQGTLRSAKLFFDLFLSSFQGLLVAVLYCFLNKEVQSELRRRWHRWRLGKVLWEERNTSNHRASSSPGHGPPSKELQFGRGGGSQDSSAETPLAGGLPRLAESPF

For the compound `CC[C@H](C)[C@H](NC(=O)[C@H](Cc1ccccc1)NC(=O)[C@H](CCC(=O)O)NC(=O)[C@H](CCCCN)NC(=O)[C@H](C)NC(=O)[C@H](C)NC(=O)[C@H](CCC(N)=O)NC(=O)CNC(=O)[C@H](CCC(=O)O)NC(=O)[C@H](CC(C)C)NC(=O)[C@H](Cc1ccc(O)cc1)NC(=O)[C@H](CO)NC(=O)[C@H](CO)NC(=O)[C@@H](NC(=O)[C@H](CC(=O)O)NC(=O)[C@H](CO)NC(=O)[C@@H](NC(=O)[C@H](Cc1ccccc1)NC(=O)[C@@H](NC(=O)CNC(=O)[C@H](CCC(=O)O)NC(=O)[C@H](C)NC(=O)[C@@H](N)Cc1c[nH]cn1)[C@@H](C)O)[C@@H](C)O)C(C)C)C(=O)N[C@@H](C)C(=O)N[C@@H](Cc1c[nH]c2ccccc12)C(=O)N[C@@H](CC(C)C)C(=O)N[C@H](C(=O)N[C@@H](CCCCN)C(=O)NCC(=O)N[C@@H](CCCN=C(N)N)C(=O)NCC(=O)O)C(C)C`, the result in the assay filed under Mus musculus [1], in the assay filed under Mus musculus [2], in the assay filed under Mus musculus [3] and in the assay filed under Mus musculus [5] was inactive. Besides, the outcome in the assay listed under Mus musculus [4] was Active.
As a reminder, the EC50 is the concentration needed to bring the measured effect to its halfway point. For `CC(C)(C)Nc1nc2cc(Cl)c(Cl)cc2nc1S(C)(=O)=O`, the result in the assay filed under Mus musculus [1], in the assay filed under Mus musculus [2], in the assay listed under Mus musculus [3], in the assay listed under Mus musculus [4] and in the assay listed under Mus musculus [5] was inactive. In [6], the concentration for a half-maximal effect (EC50) was found to be 0.101 µM. For the same compound, the result (in the assay on Pancreas; in assay [7]; in the assay listed under Mus musculus [8]) was Active.
Take `Cc1cnc(Sc2nc3cc(Cl)c(Cl)cc3nc2C(F)(F)F)s1`: the EC50 in assay [6] stood at 1.4 µM. Further, the result in assay [9], in assay [10] and in [11] was inactive. The Activity entry in [7] is “Dose-dependent effect”.

(Values after ChEMBL document CHEMBL1147050, “Small-molecule agonists for the glucagon-like peptide 1 receptor” (Proc Natl Acad Sci U S A, 2007).)
